SF-1 act – activates the human nuclear receptor SF-1. activation, % at 10 µM. CHO-K1 Gal4-SF-1 LBD luciferase reporter; % increase over DMSO SF-1-specific signal. 65,000 compounds, 1.9% hits. AID 522. Q13285;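 active = activation above the mean activation of all tested compounds plus 3 SD, cut at about 50% in these data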
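Material: Transient Gal4-SF-1 LBD reporter, CHO-K1 | Input: 4,000 cells/well | Dosing: One dose, 10 µM compound, 1% DMSO | Incubation: 20 h compound treatment, 37 °C | Detection: SteadyLite luciferase luminescence | Evaluation: Percent activation relative to DMSO median and mock-transfected background | Benchmarks: DMSO-treated SF-1-transfected cells as negative, DMSO-treated mock-transfected cells lacking SF-1 as background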
RORa activator – RORA (human) activation. activation, % at 10 µM. 65,000 compounds, 1.5% hits. P35398. AID 560. CHO-K1 Gal4-RORA LBD luciferase reporter, luminescence; percent increase over mock-subtracted basal signal;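 active = activation above the mean of all tested compounds plus 3 SD, cut at about 49% in these data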
ERa SRC1 inh – ER-alpha (human) coactivator binding inhibition | P03372 | TR-FRET ER-alpha LBD / SRC-1 peptide, estradiol-bound | inhibition, % at 25.6 µM | 86,000 compounds, 1.7% hits; in the data active = inhibition above about 50%
PTK2B oligo ant – Pyk2 (human) oligomerization antagonism | Q293 cells, Pyk2 FERM NanoBiT luminescence; hits give low values | 99,000 compounds, 0.83% hits | z-score (the deposit names both 25 µM and 10 µM) | AID 1347419;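 active = Z-score of -3 or lower, scaled per plate to the spread of control and sample wells; inactive = z-score above -3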;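 also: negative z-score means lost luminescence so less FERM oligomerization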
Target sequence (Q14289 whole entry, looked up): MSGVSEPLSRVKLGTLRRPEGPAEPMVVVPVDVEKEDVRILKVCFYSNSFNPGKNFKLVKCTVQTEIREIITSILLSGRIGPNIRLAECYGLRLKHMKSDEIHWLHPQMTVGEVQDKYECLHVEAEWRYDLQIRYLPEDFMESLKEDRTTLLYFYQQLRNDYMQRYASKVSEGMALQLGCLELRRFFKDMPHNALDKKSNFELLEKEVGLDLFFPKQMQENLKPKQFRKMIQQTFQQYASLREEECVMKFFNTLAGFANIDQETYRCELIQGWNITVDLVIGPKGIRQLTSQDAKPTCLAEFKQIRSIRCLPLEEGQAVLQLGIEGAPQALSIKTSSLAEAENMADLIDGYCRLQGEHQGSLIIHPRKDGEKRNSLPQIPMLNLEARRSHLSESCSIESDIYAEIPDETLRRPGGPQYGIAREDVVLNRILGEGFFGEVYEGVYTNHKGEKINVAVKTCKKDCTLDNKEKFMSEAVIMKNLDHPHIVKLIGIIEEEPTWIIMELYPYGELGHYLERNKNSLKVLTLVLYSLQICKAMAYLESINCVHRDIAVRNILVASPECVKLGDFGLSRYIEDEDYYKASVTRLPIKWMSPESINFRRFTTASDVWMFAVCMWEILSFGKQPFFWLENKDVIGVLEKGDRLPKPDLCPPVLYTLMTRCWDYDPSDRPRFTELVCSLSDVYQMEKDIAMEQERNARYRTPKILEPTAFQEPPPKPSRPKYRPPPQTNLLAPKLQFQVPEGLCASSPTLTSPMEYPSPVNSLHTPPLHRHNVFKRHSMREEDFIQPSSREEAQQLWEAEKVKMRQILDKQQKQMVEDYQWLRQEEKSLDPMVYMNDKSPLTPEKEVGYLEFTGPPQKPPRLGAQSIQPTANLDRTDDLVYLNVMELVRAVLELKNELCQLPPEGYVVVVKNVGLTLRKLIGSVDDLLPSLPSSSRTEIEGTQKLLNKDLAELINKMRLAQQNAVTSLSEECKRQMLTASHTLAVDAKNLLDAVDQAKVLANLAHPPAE
ERa coact pot – ER-alpha (human) coactivator binding potentiation. AID 639. coactivator binding (% of control), % at 25.6 µM. P03372. 86,000 compounds, 1.3% hits. TR-FRET ERalpha-LBD/SRC-Cy5 coactivator binding, 2 h; 100 = basal binding, no effect; in the data active = activity above about 200%;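 also: binding measured in presence of low estradiol as agonist stimulus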
ERb coact inh – ER-beta (human) coactivator binding inhibition; TR-FRET ER-beta LBD / SRC1-Cy5 peptide binding; receptor agonist-loaded with 1 µM estradiol; inhibition, % at 25.6 µM; AID 633; 86,000 compounds, 1.3% hits;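 active = compounds whose percent inhibition of the receptor-coactivator binding signal exceeds about 50% in the single-dose screen, limit read from the data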
Of the large screens only hits and unclear results are named; the others gave an inactive call; [ ] = another dose, or the depositor's remark. Compounds with a hit are over-represented: about 4.8% of the library has one in this group of screens.

Cc1ccc(-n2ncc3c(N4CCCC(C)C4)ncnc32)c(C)c1 (configuration not stated)	SF-1 act 59 (no result: PTK2B oligo ant)
N#Cc1c(NC(=O)CN2CCN(S(=O)(=O)c3ccc4c(c3)OCCO4)CC2)sc2c1CCC2	ERa SRC1 inh 69[fluorescence artefact?], ERb coact inh 53[fluorescence artefact?]
CCOc1ccc(C(=O)CCN2CCCCC2)cc1	ERb coact inh 59
CCOC(=O)N1CCC2(CC1)C(C#N)=C(N)Oc1c2c(C)nn1-c1cccc(Cl)c1	none
Cn1cnnc1SCC(=O)Nc1ccc2nc(SCc3ccccc3)sc2c1	ERa coact pot 366[fluorescence artefact?]
Cc1csc(C(C#N)C(=O)c2ccncc2)n1 (configuration not stated)	ERb coact inh 63
CCN(C(=O)c1cnc(N2CCN(c3ncccn3)CC2)c2ccccc12)c1cccc(Cl)c1	PTK2B oligo ant -3.3
C=CCn1c(SCC(=O)Nc2cccc(OC)c2)nnc1-c1cccnc1	ERa coact pot 225.9 (no result: PTK2B oligo ant)
CCCC(=O)C1=C(c2ccccc2)C(C#N)(C#N)C(C#N)=C1N	none
CCN(CC)c1ccc(-c2nc3cnccc3n2C)cc1	RORa activator 67
c1ccc(CNc2ncnc3c2cnn3Cc2ccccc2)cc1	none (no result: SF-1 act, RORa activator)
COC(=O)C1C(=O)C2=C(CC1C)NC(C)=C(C(=O)OCc1ccc(OC)cc1)C2c1ccc(C)o1 (configuration not stated)	none
CCOC(=O)c1c(NC(=O)CSc2nc3c(c(=O)n(C)c(=O)n3C)n2CC)sc(C)c1C	none
CC(=O)N1CCC(=O)N(C(C)C)c2ccccc21	none
Cc1ccccc1OCc1nc(-c2ccc(NC(=O)c3ccc4c(c3)OCO4)cc2)no1	none
CCSc1nnc(NC(=O)CSc2nc3c(cc2C#N)CCCC3)s1	PTK2B oligo ant -3.2 (no result: SF-1 act, RORa activator, ERa SRC1 inh, ERa coact pot, ERb coact inh)
CCOC(=O)C1C(=O)NC(SCC(=O)OC)=C(C#N)C1c1ccccc1OCC (configuration not stated)	none
Cc1ccc(N(CC(=O)Nc2ccc3c(c2)OCCO3)S(=O)(=O)c2c(C)noc2C)cc1	none
CC1CCC(n2c(=S)[nH]c3ccccc3c2=O)CC1 (configuration not stated)	ERa coact pot 218.4[fluorescence artefact?]
Cc1ccc(-n2c(C)cc(/C=c3/sc4nc5ccccc5n4c3=O)c2C)cc1	none (no result: SF-1 act, RORa activator, PTK2B oligo ant)
c1ccc2c(N3CCCCC3)ncnc2c1	none (no result: SF-1 act, RORa activator)
Clc1ccc2oc(-c3ccccc3)nc2c1	ERb coact inh 57[fluorescence artefact?] (no result: SF-1 act, RORa activator)
Cc1ccc(NC(=O)c2ocnc2C)cc1Cl	SF-1 act 72, RORa activator 61
c1ccc(-n2ncc3c(N4CCC5(CC4)OCCO5)ncnc32)cc1	none (no result: SF-1 act, RORa activator)
COCCNC(=O)c1c(N)n(/N=C/c2cccs2)c2nc3ccccc3nc12	ERa SRC1 inh 68
O=C(O)c1c(NC(=O)c2cccc3ccccc23)sc2c1CCC2	none (no result: SF-1 act, RORa activator)
O=C(CCSc1nc(-c2ccco2)cc(C(F)(F)F)n1)N1CCCc2ccccc21	none
Fc1ccc(CSc2nncn2NCc2ccc3c(c2)OCO3)cc1	none
Cc1[nH]c2ccccc2c1/C=N/Nc1ccc([N+](=O)[O-])cc1S(=O)(=O)Nc1ccc(Cl)cc1	PTK2B oligo ant -3.4 (no result: SF-1 act, RORa activator, ERa SRC1 inh, ERa coact pot, ERb coact inh)
CCOc1ccc(N(C(C)=O)c2nc(C)cc(C)c2C#N)cc1	none (no result: SF-1 act, RORa activator)
FC(F)(F)c1ccccc1Nc1nccs1	none
COc1ccc(-c2nnc(SCc3ccccc3)n2N)cc1	SF-1 act 65.6
CCCc1nc2sc3c(SCC(=O)NCc4ccco4)ncnc3c2c2c1CCC2	ERa coact pot 255[fluorescence artefact?]
O=C(C1Cc2ccccc2CN1S(=O)(=O)c1ccc(F)cc1)N1CCOCC1 (configuration not stated)	none (no result: SF-1 act, RORa activator)
N#CCSc1nnc(Cc2cccc3ccccc23)n1C1CCCCC1	none
CC(=O)CCc1c(C)c2cccc(C)c2[nH]c1=O	ERb coact inh 82[fluorescence artefact?]
Cc1cc(=O)oc2cc(OCC3CC(c4ccc(N(C)C)cc4)=NO3)ccc12 (configuration not stated)	ERa SRC1 inh 51[fluorescence artefact?]
CC(C)N1CC(O)=C(c2nc3ccccc3[nH]2)C1=N	RORa activator 50
O=c1cc(CN2CCN(c3cccc(Cl)c3)CC2)c2cc(O)c(-c3ccccc3)cc2o1	none (no result: SF-1 act, RORa activator, ERa SRC1 inh, ERa coact pot, ERb coact inh)
Cc1cc(=O)oc2cc(OCC3CC(c4ccc(Cl)cc4)=NO3)ccc12 (configuration not stated)	none (no result: SF-1 act, RORa activator)
COc1cccc(NC(=O)N(CCCN2CCOCC2)C(C)c2cc3ccccc3o2)c1 (configuration not stated)	none (no result: SF-1 act, RORa activator)
CC(C)(C)OC(=O)N1CCN(c2ccc(NC(=O)c3cc4ccccc4oc3=O)cc2)CC1	none (no result: ERa SRC1 inh, PTK2B oligo ant, ERa coact pot, ERb coact inh)
COc1ccc(-n2ncc3c(NCc4ccccn4)ncnc32)cc1	SF-1 act 56
O=C1CC(/C=C/c2ccco2)=Nc2ccccc2N1	ERa SRC1 inh 58
CC(=O)c1ccc(NC(=O)Nc2ccccc2)cc1	none (no result: SF-1 act, RORa activator)
CCCCCCCOc1ccc(OC(=O)c2ccncc2)cc1	none (no result: SF-1 act, RORa activator)
COc1ccc(-c2nc3c(c(=O)[nH]c(=O)n3Cc3ccccc3)n2C)cc1	ERa coact pot 270[fluorescence artefact?] (no result: SF-1 act, RORa activator)
O=c1cc(CN2CCN(Cc3ccccc3)CC2)c2cc(Cl)ccc2o1	ERb coact inh 60[fluorescence artefact?]
N#Cc1cc2ccccc2nc1SCC(=O)Nc1ccccc1N1CCOCC1	none (no result: ERa SRC1 inh, ERa coact pot, ERb coact inh)
CC(=O)NC1(C(F)(F)F)C(=O)Nc2c1c(=O)[nH]c(=O)n2Cc1ccco1 (configuration not stated)	none
Cc1ccc2cc(C3C(C#N)=C(N)Oc4c3ccc3cccnc43)c(=O)[nH]c2c1 (configuration not stated)	none (no result: SF-1 act, RORa activator)
Cc1ccc2nc(-c3cccc(S(=O)(=O)N(C)C)c3)cn2c1	SF-1 act 52, RORa activator 56
COc1ccc(-c2cc(C#N)nc(N3CCNCC3)n2)cc1	ERa coact pot 305[fluorescence artefact?] (no result: SF-1 act, RORa activator)
CCCSc1nnc(-c2ccccc2N)c(=O)[nH]1	none
Cc1cc(C(=O)Nc2ccccc2)oc1C	none (no result: SF-1 act, RORa activator)
COc1cc2c(cc1OC)C(c1ccc(-c3ccc(Cl)cc3Cl)o1)=NCC2	none (no result: SF-1 act, RORa activator, ERa SRC1 inh, ERa coact pot, ERb coact inh)
CCCC(=O)NC1C2CC3CC(C2)CC1C3 (configuration not stated)	ERa SRC1 inh 83[fluorescence artefact?]
CN(c1cccc(NC(=O)Nc2cccc(Cl)c2)c1)S(C)(=O)=O	none
C/C=C/CSc1nc2c(c(=O)[nH]c(=O)n2C)n1Cc1ccc(C)cc1	none (no result: PTK2B oligo ant)
O=C(O)C1C2C=CC(O2)C1C(=O)NCc1ccccc1Br (configuration not stated)	none (no result: SF-1 act, RORa activator)
Cc1ccccc1OCC(=O)N(Cc1nc(-c2ccccc2)no1)C(C)C	ERa coact pot 323[fluorescence artefact?]
Clc1ccc(Cn2ncc3c(NCc4ccco4)ncnc32)c(Cl)c1	SF-1 act 62 (no result: PTK2B oligo ant)
CC(=O)c1c(C)[nH]c(C(=O)Nc2ccc3c(c2)OCCO3)c1C	SF-1 act 61
CCCCCNC(CC(=O)Nc1ccc(OC)cc1)C(=O)O (configuration not stated)	ERa coact pot 787.8[fluorescence artefact?] (no result: PTK2B oligo ant)

Screens as filed in PubChem BioAssay.
